TAAR1 agonist: human TAAR1 agonists, primary screen, Fluo-8 calcium fluorescence, CHO RD-HGA16 cells; Trace amine-associated receptor 1 (Homo sapiens), Q96RJ0; vehicle wells 0%, saturating PEA agonist 100%; activation, % at 3 µM; hit rate 0.99% among 360,000;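 active = activation above the mean activation of all test compounds in the run plus 3 SD, cut at about 38% in these data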
Target sequence (Q96RJ0 whole entry, looked up): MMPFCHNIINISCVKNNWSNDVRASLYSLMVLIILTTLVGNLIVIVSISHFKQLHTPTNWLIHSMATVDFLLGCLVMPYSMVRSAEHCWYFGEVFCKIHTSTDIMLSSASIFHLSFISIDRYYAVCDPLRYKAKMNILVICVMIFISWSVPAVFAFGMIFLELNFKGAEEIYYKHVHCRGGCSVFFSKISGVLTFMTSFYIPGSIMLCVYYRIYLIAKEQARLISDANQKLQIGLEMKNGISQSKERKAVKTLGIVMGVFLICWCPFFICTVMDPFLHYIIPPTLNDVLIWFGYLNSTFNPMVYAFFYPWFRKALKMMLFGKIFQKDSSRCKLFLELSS
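System: CHO RD-HGA16 cells carrying human TAAR1 plus Gα16; Incubation: 17-24 h seeding, 75 min 37 °C dye, 30 min RT; Measured by: Fluo-8 fluorescence, 5 s baseline then 140 s kinetic read; Control set: DMSO and PEA EC100; Replication: single well for each compound.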
HTR2A ag: mouse Htr2a agonists via beta-arrestin recruitment, primary screen, cell-based, luminescence. 5-hydroxytryptamine receptor 2A (Mus musculus), P35363. CHO-K1 mHTR2A beta-arrestin complementation; percent of 30 µM serotonin response. activation, % at 7.6 µM. hit rate 0.66% among 360,000. AID 624169, 2012;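 active = activation above a run cutoff, the mean activation of all tested compounds plus 3 SD, cut at about 14% in these data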;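 note: 0% = plate median of compound wells and 100% = 30 µM serotonin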
TAAR1 antag: human TAAR1 antagonists, primary screen, Fluo-8 calcium fluorescence, CHO RD-HGA16 cells | antagonist | hit rate 1.5% among 360,000 | Trace amine-associated receptor 1 (Homo sapiens), Q96RJ0 | inhibition, % at 3 µM | AID 624466, 2012;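 active = inhibition above a per-plate cutoff, the mean inhibition of test compounds on that plate plus 3 SD, cut at about 49% in these data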;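 note: 0% = DMSO plus EC80 beta-PEA response and 100% = DMSO alone without agonist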
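Test system: RD-HGA16 CHO cells with stable hTAAR1 and Gα16 / Probe or stimulus: EC80 β-phenethylamine stimulus / Times: seeding 17-24 h prior, 75-min 37 °C, 30-min RT dye loading / Detection: Fluo-8 calcium-sensitive fluorescence / Read-out basis: % inhibition scaled between DMSO and EC80 PEA controls / Repeats: singlicate, one well per test compound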
CHRM1 antagonist: human M1 muscarinic receptor antagonists, primary screen, CHO-K1 cells, Fluo-8 calcium fluorescence, 1536-well; Muscarinic acetylcholine receptor M1 (Homo sapiens), P11229; inhibition, % at 3 µM; hit rate 1.3% among 360,000; CHO-K1 hM1, ACh EC80 antagonist; AID 588852, 2011;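 active = percent inhibition above its own plate's cutoff, namely the mean of that plate's compound wells plus 3 SD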;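 note: peak over basal fluorescence ratio during 140 s after agonist addition; 0% = ACh EC80 plus DMSO and 100% = DMSO alone without agonist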
M1 ag: human M1 muscarinic receptor agonists, primary screen, Fluo-8 calcium fluorescence, CHO-K1 cells, HTS. CHO-K1 hM1, agonist mode; 0% DMSO, 100% acetylcholine EC100. hit rate 0.33% among 360,000. AID 588814, 2011. Muscarinic acetylcholine receptor M1 (Homo sapiens), P11229. activation, % at 3 µM;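 active = activation above the run's mean compound activation plus 3 SD, cut at about 16% in these data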;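 note: peak over basal fluorescence ratio within a 140 s kinetic read after compound addition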
CHRM1 PAM: human M1 muscarinic receptor positive allosteric modulators, primary screen, CHO-K1 cells, Fluo-8 calcium fluorescence, 1536-well; Muscarinic acetylcholine receptor M1 (Homo sapiens), P11229; CHO-K1 hM1, ACh EC20; 0% = ACh EC20, 100% = maximal ACh; activation, % at 3 µM; hit rate 0.088% among 360,000; AID 588819, 2011; in the data active = activation above about 19%, passing the limit was not always enough
An asterisk follows results filed as active; nt = not tested or not shown. Shown are actives, neighbours in structure and some others; about 3.9% of the full set was active somewhere.

SMILES	TAAR1 agonist	HTR2A ag	TAAR1 antag	CHRM1 antagonist	M1 ag	CHRM1 PAM
CCOC(=O)c1csc(N)c1-c1ccc([N+](=O)[O-])cc1	-3	-2	-13	0	-4	23
O=C(C(=O)N1CCC(CNC(=O)c2cccnc2Cl)CC1)c1cc2ccccc2o1	2	nt	-29	nt	nt	nt
Cn1c(=O)c2[nH]c(CCCCCCCCc3nc4ccccc4[nH]3)nc2n(C)c1=O	5	2	18	37*	0	-23
Cc1ccc(S(=O)(=O)N2CCOC2CNC(=O)C(=O)NCc2ccncc2)cc1 (stereo not drawn)	0	5	-19	-20	-2	7
O=C(NCC(c1ccc(F)cc1)N1CCOCC1)c1ccc([N+](=O)[O-])o1 (stereo not drawn)	2	1	-14	1	1	-2
COc1cccc2c1cc1c(=O)n(CC(=O)N3CCCCCC3)nc(C)n12	0	3	-12	0	-4	0
COCC(=O)O[C@]1(CCN(C)CCCc2nc3ccccc3[nH]2)CCc2cc(F)ccc2[C@@H]1C(C)C	41*	-3	41	-26	0	-2
COc1ccccc1NC(=O)COC(=O)c1c[nH]c2ccccc12	8	0	49*	8	0	-14
COc1cc(N)c2ncsc2c1	3	1	-13	-15	3	17
CCN1C(=O)/C(=C/C=C2/SCCN2C)SC1=S	39*	7	7	-4	8	6
O=C(COc1c(F)c(F)cc(F)c1F)NC(=O)NC1CCCC1	15	-3	4	31*	-6	-21
CSc1ncc(CN2CCN(C3CCCC3)C(CCO)C2)cn1 (stereo not drawn)	2	-2	-6	34*	-6	-18
O=[N+]([O-])c1cccc(N/N=C/c2ccc(N3CCOCC3)cc2)c1	14	-6	58*	11	-5	-6
CCN(CC)CCOC(=O)c1ccc(NC(=O)C2(c3ccccc3)CCCC2)cc1	11	-13	10	46*	-5	-19
CCCCNC(=S)Nc1ccc([N+](=O)[O-])cc1	5	-1	2	27*	1	-16
CCc1ccccc1-n1nnnc1SCC(=O)Nc1ccc(N2CCN(C)CC2)cc1	30	-6	10	7	-6	-11
COc1cc(/C=C(\C#N)c2nc3ccccc3o2)ccc1O	58*	-3	51*	40*	35*	-15
Cc1c(NC(=O)CN2CCN(c3ccc([N+](=O)[O-])cc3)CC2)c(=O)n(-c2ccccc2)n1C	2	1	5	-7	-6	-1
COc1ccc(C2CC(=O)C(c3ccc(Cl)c(Cl)c3)=CN2Cc2ccccc2)cc1 (stereo not drawn)	5	nt	-5	nt	nt	nt
CCCCN1C(=N)N([C@@H](CN2CCC[C@H]2CN2C(N)=NC[C@@H]2Cc2ccccc2)C(C)C)C[C@H]1Cc1ccccc1	2	-5	13	59*	-11	-33
CC1(C)CC(N2CCN(Cc3ccccc3)CC2)=CC(=[N+]2CCCCC2)C1	-1	0	-12	-12	-7	7
CCCc1c(-c2ccc(Cl)cc2)ncn1Cc1ccccc1OC	4	-10	-2	nt	nt	nt
Cc1occc1C(=O)N1CCCC(Nc2ccc(F)cc2)C1 (stereo not drawn)	1	5	2	-5	-2	3
CN(C)CC/C=C1\c2ccc(F)cc2Sc2cc(F)c(Cl)cc21	33	-11	48	100*	-9	-28
CC(=O)c1cccc(N(C(=O)CNC(=O)c2ccco2)C(C(=O)NCc2ccco2)c2ccccc2)c1 (stereo not drawn)	-1	2	23	-12	-1	13
SMILES	TAAR1 agonist	HTR2A ag	TAAR1 antag	CHRM1 antagonist	M1 ag	CHRM1 PAM
O=C(Nc1ccc(S(=O)(=O)Nc2cnc3ccccc3n2)cc1)c1ccc(Cl)c([N+](=O)[O-])c1	8	3	-12	-3	-5	4
CC(C)(C)c1ccc(C(=O)NCCC(=O)N2CCCC2)cc1	-3	6	-6	-13	1	20
Cc1ccc2c(c1)N(C(=O)CCC(=O)N1CCN(c3ccccn3)CC1)CCO2	5	1	-13	36*	-8	-7
CCN(CCNCC(O)COCc1ccc(Cl)cc1)c1cccc(C)c1 (stereo not drawn)	40*	-1	19	-14	-1	13
CCCCS(=O)(=O)N1CCCc2nc(-c3ccc(F)cc3)ccc21	-1	nt	17	nt	nt	nt
COc1cccc(N2CCN(c3ncnc4c3[nH]c3ccc(F)cc34)CC2C)c1 (stereo not drawn)	27	32*	93*	83*	7	-21
O=C(c1ccc(Cl)cc1)C1CCCN(Cc2ccc(Oc3ncccn3)cc2)C1 (stereo not drawn)	-1	-1	-21	62*	-5	-23
O=C(NCCCN1CCOCC1)NC1CCCCC1	5	4	-8	-13	-4	7
Cc1ccc(Nc2nc(-c3c(C)nc4ccccn34)cs2)cc1	8	-3	36	23*	-5	-11
COc1ccc(-n2cc(C(=O)O)c(=O)cc2C)cc1	2	8	1	-2	-3	-2
O=C(O)C/C(=C\c1cccc(NC(=O)c2ccccc2Cl)c1)c1nc2ccccc2s1	2	0	0	-5	-4	0
COC(=O)c1ccc(CSc2ccc3nnc(-c4cccc(F)c4)n3n2)o1	0	-1	-8	38*	-11	-19
Cc1ccc(C(=O)N(CC(=O)Nc2sc(C)c(C)c2C(N)=O)C2CCCC2)cc1	11	-1	51*	-1	1	4
O=C(NCc1cccnc1)NC1(c2ccccc2)CC1	1	20*	2	-10	9	15
O=C(N/C(=C/c1ccc(Cl)cc1)c1nc2ccccc2[nH]1)c1ccco1	1	-2	-6	3	-3	3
N#Cc1cc[n+](CC(=O)c2ccc(NC(=O)c3ccccc3)cc2)cc1	2	-6	-12	-2	-5	2
CCOc1ccccc1/C=C/c1onc(C)c1S(=O)(=O)N1CCC(C(=O)N2CCCCCC2)CC1	-4	-8	-20	-5	-2	0
Cc1ccc(C)c(C(=O)OCC(=O)Nc2ccc(N3CCOCC3)cc2)c1	3	6	-21	-24	3	25*

Bioassay records from PubChem.
